For 17 compounds, IC50 and Activity results are on record in ChEMBL document CHEMBL1152543, “Novel semisynthetic derivatives of betulin and betulinic acid with cytotoxic activity” (Bioorg Med Chem, 2009).

Holding throughout (assay type): functional, cell-based
Experiment [1] deals with HepG2. Briefly: Cytotoxicity against human HepG2 cells after 72 hrs by MTT assay. The note with it: HepG2, 72 h. Summed up: (§1)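 MTT dose–response: exponentially growing HeLa (1×10^3 cells/well) or HepG2 (8×10^3 cells/well, DMEM + 10% FBS, 1 mM pyruvate) seeded, left 24 h, then given a compound range in DMSO (final <0.1%) for 72 h. MTT 0.5 mg/ml for 1 h, formazan dissolved in DMSO, read at 550 nm. IC50 vs untreated by non-linear regression, mean ± SD of at least three experiments.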

For experiment [2], the system named is Jurkat. Briefly: Cytotoxicity against human Jurkat cells after 72 hrs by XTT assay. Summed up:
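Jurkat cells (RPMI 1640, 10% FBS, 2 mM glutamine) in exponential growth plated at 5.5×10^3 cells/well and treated in triplicate with a concentration range or DMSO vehicle for 72 h. XTT labeling mix added, 4 h, absorbance at 450 nm. IC50 vs untreated by non-linear regression; mean ± SD of ≥3 experiments.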

The test system of experiment [3] is HeLa. Briefly: Cytotoxicity against human HeLa cells after 72 hrs by MTT assay. The gist of the method:
as §1
In general terms: Tetrazolium assays rely on reduction of a dye to a coloured formazan, in cell work by metabolically active cells.

For experiment [4], the system named is MCF7. Briefly: Cytotoxicity against human MCF7 cells at 20 uM after 72 hrs by MTT assay. The gist of the method:
(§2)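 Single-concentration screen: compound at 20 μM applied to cells plated at 1×10^3–30×10^3 cells/well (density set by cell type), 72 h at 37 °C, 5% CO2. Viability read by MTT, triplicate wells, experiment repeated three times; result given as % proliferation versus control.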

In experiment [5] the test system is HepG2. Nature of the experiment: Cytotoxicity against human HepG2 cells at 20 uM after 72 hrs by MTT assay. The gist of the method:
as §2

Experiment [6] deals with A-375. Nature of the experiment: Cytotoxicity against human A375 cells at 20 uM after 72 hrs by MTT assay. The gist of the method:
as §2

Experiment [7] concerns HT-29. Nature of the experiment: Cytotoxicity against human HT-29 cells at 20 uM after 72 hrs by MTT assay. The gist of the method: as §2
Experiment [8] has as its system HeLa. Nature of the experiment: Cytotoxicity against human HeLa cells at 20 uM after 72 hrs by MTT assay. The gist of the method:
as §2

For experiment [9], the system named is MIA PaCa-2. Briefly: Cytotoxicity against human MIAPaCa2 cells at 20 uM after 72 hrs by MTT assay. Summed up:
as §2

For experiment [10], the system named is SH-SY5Y. Nature of the experiment: Cytotoxicity against human SH-SY5Y cells at 20 uM after 72 hrs by XTT assay. The gist of the method:
(§3)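 XTT screen at a single concentration: cells seeded at 1×10^3–30×10^3 cells/well depending on cell type, exposed to 20 μM for 72 h at 37 °C, 5% CO2, then read by XTT. Triplicate wells, three independent repeats; output is % proliferation relative to control.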

Experiment [11] concerns Jurkat. Nature of the experiment: Cytotoxicity against human Jurkat cells at 20 uM after 72 hrs by XTT assay. Summed up:
as §3

Calls of active or inactive are those of the source. No cut-off for these calls is given here. A value given as a limit tells only on which side of the number the result lay.

Regarding `C=C(C)[C@@H]1CC[C@]2(COC(C)=O)CC[C@]3(C)[C@H](CC[C@@H]4[C@@]5(C)CC[C@H](OC(=O)n6ccnc6)C(C)(C)[C@@H]5CC[C@]43C)[C@@H]12`, the IC50 in experiment [1], in experiment [2] and in [3] was above 30 µM throughout.

In the case of `C=C(C)[C@@H]1CC[C@]2(C(=O)n3ccnc3)CC[C@]3(C)[C@H](CC[C@@H]4[C@@]5(C)C=CC(=O)C(C)(C)[C@@H]5CC[C@]43C)[C@@H]12`, the 50% inhibitory concentration (IC50) (as a rule, the concentration that inhibits the measured activity by half) in experiment [1] stood at 1.7 µM; in [2], 2.3 µM; in experiment [3], 3 µM.

`C[C@@H](C=O)[C@@H]1CC[C@]2(COC(=O)n3ccnc3)CC[C@]3(C)[C@H](CC[C@@H]4[C@@]5(C)CC[C@H](O)C(C)(C)[C@@H]5CC[C@]43C)[C@@H]12`: the outcome in experiment [4], in [5], in [6], in experiment [7], in [8] and in [9] was Active. Also, the result in [10] and in experiment [11] was Active. Further, the figures for the IC50 in [1], in [2] and in [3] were 11.5 µM, 13.7 µM and 11.1 µM, respectively.

As to `C=C(C)[C@@H]1CC[C@]2(C(=O)n3ccnc3)CC[C@]3(C)[C@H](CC[C@@H]4[C@@]5(C)CCC(=O)C(C)(C)[C@@H]5CC[C@]43C)[C@@H]12`, the IC50 in experiment [1] worked out at 0.8 µM; in [2], 1.4 µM; in [3], 2 µM.

Regarding `C=C(C)[C@@H]1CC[C@]2(COC(=O)n3ccnc3)CC[C@]3(C)[C@H](CC[C@@H]4[C@@]5(C)CC[C@H](O)C(C)(C)[C@@H]5CC[C@]43C)[C@@H]12`, the result in experiment [4], in experiment [5], in experiment [6], in experiment [7], in [8] and in experiment [9] was Active. Further, the result in [10] and in experiment [11] was Active. In addition, the IC50 was 4.2 µM in experiment [1], 16.3 µM in [2] and 7.6 µM in experiment [3].

On to `C=C(COC)[C@@H]1CC[C@]2(COC(=O)n3ccnc3)CC[C@]3(C)[C@H](CC[C@@H]4[C@@]5(C)CC[C@H](OC(=O)n6ccnc6)C(C)(C)[C@@H]5CC[C@]43C)[C@@H]12`, for which the half-maximal inhibitory concentration (IC50) in experiment [1] is 19.6 µM; in experiment [2], 16.2 µM; in experiment [3], above 30 µM.

Turning to `C=C(C)[C@@H]1CC[C@]2(CO)CC[C@]3(C)[C@H](CC[C@@H]4[C@@]5(C)CC[C@H](OC(=O)n6ccnc6)C(C)(C)[C@@H]5CC[C@]43C)[C@@H]12`, the values for the concentration for half-maximal inhibition (IC50) in experiment [1], in [2] and in experiment [3] were 2 µM, 11.1 µM and 3 µM, respectively.

For `C=C(C)[C@@H]1CC[C@]2(C(=O)n3ccnc3)CC[C@]3(C)[C@H](CC[C@@H]4[C@@]5(C)C=C(O)C(=O)C(C)(C)[C@@H]5CC[C@]43C)[C@@H]12`, the result in experiment [4], in experiment [5], in [6], in experiment [7], in experiment [8] and in experiment [9] was Active. For the same compound, the result in experiment [10] and in [11] was Active. In addition, the values for the IC50 in experiment [1], in experiment [2] and in [3] were 6.5 µM, 7 µM and 4.6 µM, respectively.

In the case of `C=C(C)[C@@H]1CC[C@]2(C(=O)n3ccnc3)CC[C@]3(C)[C@H](CC[C@@H]4[C@@]5(C)C=C(OC(=O)n6ccnc6)C(=O)C(C)(C)[C@@H]5CC[C@]43C)[C@@H]12`, the concentration for half-maximal inhibition (IC50) in experiment [1] is 4 µM; in [2], 8.1 µM; in experiment [3], 3.9 µM.

For `C=C(COC)[C@@H]1CC[C@]2(COC(=O)n3ccnc3)CC[C@]3(C)[C@H](CC[C@@H]4[C@@]5(C)CC[C@H](O)C(C)(C)[C@@H]5CC[C@]43C)[C@@H]12`, the result in [4], in experiment [5], in experiment [6], in experiment [7], in [8] and in experiment [9] was Active. Besides, the outcome in experiment [10] and in experiment [11] was Active. Besides, the IC50 in experiment [1] is 8.3 µM; in experiment [2], 12.2 µM; in experiment [3], 9.8 µM.

Regarding `C=C(C)[C@@H]1CC[C@]2(C(=O)OC)CC[C@]3(C)[C@H](CC[C@@H]4[C@@]5(C)CC[C@H](OC(=O)n6ccnc6)C(C)(C)[C@@H]5CC[C@]43C)[C@@H]12`, the IC50 in experiment [1] came out at 4.3 µM; in [2], 9.9 µM; in experiment [3] it was 8.2 µM.

As to `C=C(C)[C@@H]1CC[C@]2(C(=O)O)CC[C@]3(C)[C@H](CC[C@@H]4[C@@]5(C)CC[C@H](O)C(C)(C)[C@@H]5CC[C@]43C)[C@@H]12` [BETULINIC ACID], the result in experiment [4], in experiment [5], in experiment [6], in [7], in experiment [8] and in experiment [9] was Active. For the same compound, the outcome in experiment [10] and in experiment [11] was Active. The IC50 in experiment [1] was 36.4 µM; in experiment [2], 26.9 µM; in experiment [3] it was 26 µM.

With `C=C(C)[C@@H]1CC[C@]2(COC(=O)n3ccnc3)CC[C@]3(C)[C@H](CC[C@@H]4[C@@]5(C)CC[C@H](OC(=O)n6ccnc6)C(C)(C)[C@@H]5CC[C@]43C)[C@@H]12`, the IC50 in experiment [1], in experiment [2] and in experiment [3] was above 30 µM each time.

For the compound `C=C(C)[C@@H]1CC[C@]2(C(=O)n3ccnc3)CC[C@]3(C)[C@H](CC[C@@H]4[C@@]5(C)CC[C@H](OC(=O)n6ccnc6)C(C)(C)[C@@H]5CC[C@]43C)[C@@H]12`, the half-inhibitory concentration (IC50) was 2.9 µM in [1], 6 µM in [2] and 8.2 µM in experiment [3].

In the case of `C=C(C)[C@@H]1CC[C@]2(COC(=O)n3ccnc3)CC[C@]3(C)[C@H](CC[C@@H]4[C@@]5(C)CC[C@H](OC(C)=O)C(C)(C)[C@@H]5CC[C@]43C)[C@@H]12`, the IC50 in [1], in experiment [2] and in [3] was above 30 µM throughout.

Consider `C[C@@H](C=O)[C@@H]1CC[C@]2(COC(=O)n3ccnc3)CC[C@]3(C)[C@H](CC[C@@H]4[C@@]5(C)CC[C@H](OC(=O)n6ccnc6)C(C)(C)[C@@H]5CC[C@]43C)[C@@H]12`, for which the IC50 is 26.1 µM in experiment [1], 20.2 µM in [2] and 19.2 µM in [3].

Turning to `C=C(C)[C@@H]1CC[C@]2(C(=O)O)CC[C@]3(C)[C@H](CC[C@@H]4[C@@]5(C)CC[C@H](OC(=O)n6ccnc6)C(C)(C)[C@@H]5CC[C@]43C)[C@@H]12`, the outcome in experiment [4], in [5], in experiment [6], in experiment [7], in experiment [8] and in experiment [9] was Active. The result in experiment [10] and in experiment [11] was Active. For the same compound, the IC50 amounted to 6.2 µM in experiment [1], 5.2 µM in experiment [2] and 5.1 µM in experiment [3].
